Source: ChEMBL document CHEMBL1141572, “N-substituted 3-acetyltetramic acid derivatives as antibacterial agents” (J Med Chem, 2008)
In brackets after ≈: the same amount, converted by molar mass. Activity calls are given as the source filed them. The calls are words filed in the database; no cut-off is given here.

Tests used:
[1] = test system: Mycobacterium tuberculosis; experiment: Antimycobacterial activity against Mycobacterium tuberculosis H37Rv after 7 days by micro-broth dilution method; format: functional; conditions: for MIC: 168 h
Bacillus anthracis = experiment: Antibacterial activity against Bacillus anthracis Sterne 34F2 by micro-broth dilution method; format: functional
Bacillus subtilis = experiment: Antibacterial activity against Bacillus subtilis ATCC 23857 by microbroth dilution method; format: functional
Enterococcus faecalis = experiment: Antibacterial activity against Enterococcus faecalis ATCC 33186 by microbroth dilution method; format: functional
Staphylococcus aureus [2] = experiment: Antibacterial activity against methicillin-resistant Staphylococcus aureus ATCC 33591 by micro-broth dilution method; format: functional
Staphylococcus aureus [3] = experiment: Antibacterial activity against methicillin-sensitive Staphylococcus aureus 8325 ATCC 35556 by micro-broth dilution method; format: functional
Cutibacterium acnes = experiment: Antibacterial activity against Propionibacterium acnes ATCC 6919 by micro-broth dilution method; format: functional
Streptococcus pyogenes = experiment: Antibacterial activity against Streptococcus pyogenes ATCC 700294 by micro-broth dilution method; format: functional
Streptococcus pneumoniae = experiment: Antibacterial activity against Streptococcus pneumoniae DAW30 by micro-broth dilution method; format: functional
Escherichia coli = experiment: Antibacterial activity against Escherichia coli by micro-broth dilution method; format: functional
Pseudomonas aeruginosa = experiment: Antibacterial activity against Pseudomonas aeruginosa by micro-broth dilution method; format: functional
Vero = experiment: Cytotoxicity against african green monkey Vero cells after 72 hrs by MTT proliferation assay; format: cell-based; conditions: Chlorocebus sabaeus
Summary of the method: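 IC50 is taken as the concentration that lowers Vero kidney cell viability by 50%.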

[4] = Selectivity index, ratio of IC50 for african green monkey Vero cells to MIC for methicillin- sensitive Staphylococcus aureus 8325 ATCC 35556; format: functional
Summary of the method: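 Selectivity index is calculated as the Vero cell cytotoxic IC50 divided by the MIC against the wild-type, drug-sensitive, methicillin-sensitive S. aureus 8325 (ATCC 35556).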

SMILES	MIC (Escherichia coli) [µg/mL]	MIC (Pseudomonas aeruginosa) [µg/mL]	MIC [1] [µg/mL]	MIC (Bacillus anthracis) [µg/mL]	MIC (Bacillus subtilis) [µg/mL]	MIC (Enterococcus faecalis) [µg/mL]	MIC (Staphylococcus aureus [2]) [µg/mL]	MIC (Staphylococcus aureus [3]) [µg/mL]	MIC (Cutibacterium acnes) [µg/mL]	MIC (Streptococcus pyogenes) [µg/mL]	MIC (Streptococcus pneumoniae) [µg/mL]	IC50 (Vero) [µg/mL]	Ratio [4]	other results
CC(C)C[C@@H]1C(O)=C(C#N)C(=O)N1Cc1ccc(F)cc1	> 200	> 200	–	–	–	–	–	–	–	–	–	–	–	Activity [1]: inactive; Activity (Bacillus anthracis): inactive; Activity (Bacillus subtilis): inactive; Activity (Enterococcus faecalis): inactive; Activity (Staphylococcus aureus [2]): inactive; Activity (Staphylococcus aureus [3]): inactive; Activity (Cutibacterium acnes): inactive; Activity (Streptococcus pyogenes): inactive; Activity (Streptococcus pneumoniae): inactive
N#CC1=C(O)[C@@H](Cc2ccccc2)N(Cc2ccccc2)C1=O	> 200	> 200	–	–	–	–	–	–	–	–	–	–	–	Activity [1]: inactive; Activity (Bacillus anthracis): inactive; Activity (Bacillus subtilis): inactive; Activity (Enterococcus faecalis): inactive; Activity (Staphylococcus aureus [2]): inactive; Activity (Staphylococcus aureus [3]): inactive; Activity (Cutibacterium acnes): inactive; Activity (Streptococcus pyogenes): inactive; Activity (Streptococcus pneumoniae): inactive
C/C(O)=C1\C(=O)[C@@H](CC(C)C)N(Cc2ccc(F)cc2)C1=O	> 200	> 200	100 (≈ 327 µM)	12.5 (≈ 40.9 µM)	12.5 (≈ 40.9 µM)	50 (≈ 164 µM)	12.5 (≈ 40.9 µM)	12.5 (≈ 40.9 µM)	12.5 (≈ 40.9 µM)	100 (≈ 327 µM)	25 (≈ 81.9 µM)	35.3 (≈ 116 µM)	2.8	–
C/C(O)=C1\C(=O)[C@H](CC(C)C)N(CC2=CCC3CC2C3(C)C)C1=O (some centres not stated)	> 200	> 200	100 (≈ 302 µM)	0.8 (≈ 2.41 µM)	1.6 (≈ 4.83 µM)	1.6 (≈ 4.83 µM)	1.6 (≈ 4.83 µM)	1.6 (≈ 4.83 µM)	0.8 (≈ 2.41 µM)	25 (≈ 75.4 µM)	50 (≈ 151 µM)	35.4 (≈ 107 µM)	22.1	–
CCC(C)[C@H]1C(=O)/C(=C(\C)O)C(=O)N1Cc1ccccc1 (some centres not stated)	> 200	> 200	50 (≈ 174 µM)	3.12 (≈ 10.9 µM)	25 (≈ 87 µM)	6.25 (≈ 21.7 µM)	6.25 (≈ 21.7 µM)	6.25 (≈ 21.7 µM)	6.25 (≈ 21.7 µM)	> 200	50 (≈ 174 µM)	26.3 (≈ 91.5 µM)	4.2	–
CC(C)=CCCC(C)CCN1C(=O)/C(=C(/C)O)C(=O)[C@@H]1CC(C)C (some centres not stated)	> 200	> 200	200 (≈ 596 µM)	0.4 (≈ 1.19 µM)	0.8 (≈ 2.38 µM)	0.8 (≈ 2.38 µM)	0.8 (≈ 2.38 µM)	0.4 (≈ 1.19 µM)	0.4 (≈ 1.19 µM)	25 (≈ 74.5 µM)	3.25 (≈ 9.69 µM)	7.3 (≈ 21.8 µM)	18.3	–
CCN1C(=O)/C(=C(/C)O)C(=O)[C@@H]1Cc1ccccc1	> 200	> 200	> 200	50 (≈ 193 µM)	> 200	> 200	> 200	200 (≈ 771 µM)	100 (≈ 386 µM)	> 200	> 200	–	–	–
CCCCCCCCCCN1C(=O)/C(=C(/C)O)C(=O)[C@H]1CC(C)C	> 200	> 200	25 (≈ 74.1 µM)	0.8 (≈ 2.37 µM)	0.8 (≈ 2.37 µM)	1.6 (≈ 4.74 µM)	0.8 (≈ 2.37 µM)	0.4 (≈ 1.19 µM)	0.8 (≈ 2.37 µM)	50 (≈ 148 µM)	6.25 (≈ 18.5 µM)	6.3 (≈ 18.7 µM)	15.8	–
CCCCCCCCCCN1C(=O)/C(=C(/C)O)C(=O)[C@@H]1C(C)C	> 200	> 200	12.5 (≈ 38.6 µM)	0.8 (≈ 2.47 µM)	0.4 (≈ 1.24 µM)	0.8 (≈ 2.47 µM)	0.8 (≈ 2.47 µM)	0.8 (≈ 2.47 µM)	0.4 (≈ 1.24 µM)	25 (≈ 77.3 µM)	6.25 (≈ 19.3 µM)	7 (≈ 21.6 µM)	8.8	–
C/C(O)=C1\C(=O)[C@H](Cc2ccccc2)N(Cc2ccccc2)C1=O	> 200	> 200	> 200	25 (≈ 77.8 µM)	25 (≈ 77.8 µM)	100 (≈ 311 µM)	25 (≈ 77.8 µM)	12.5 (≈ 38.9 µM)	12.5 (≈ 38.9 µM)	> 200	100 (≈ 311 µM)	75.7 (≈ 236 µM)	6.1	–
C/C(O)=C1\C(=O)[C@@H](Cc2ccccc2)N(Cc2ccccc2)C1=O	> 200	> 200	> 200	25 (≈ 77.8 µM)	25 (≈ 77.8 µM)	100 (≈ 311 µM)	25 (≈ 77.8 µM)	25 (≈ 77.8 µM)	25 (≈ 77.8 µM)	200 (≈ 622 µM)	50 (≈ 156 µM)	80.6 (≈ 251 µM)	3.2	–
CCCCN1C(=O)/C(=C(/C)O)C(=O)[C@@H]1CC(C)C	> 200	> 200	100 (≈ 395 µM)	12.5 (≈ 49.3 µM)	6.25 (≈ 24.7 µM)	1.6 (≈ 6.32 µM)	6.25 (≈ 24.7 µM)	3.12 (≈ 12.3 µM)	0.8 (≈ 3.16 µM)	> 200	100 (≈ 395 µM)	254 (≈ 1000 µM)	81.4	–
CCCCCCCCCCN1C(=O)/C(=C(/C)O)C(=O)[C@@H]1Cc1ccccc1	> 200	> 200	50 (≈ 135 µM)	0.2 (≈ 0.538 µM)	0.4 (≈ 1.08 µM)	0.8 (≈ 2.15 µM)	0.8 (≈ 2.15 µM)	0.2 (≈ 0.538 µM)	0.4 (≈ 1.08 µM)	50 (≈ 135 µM)	12.5 (≈ 33.6 µM)	21.1 (≈ 56.8 µM)	105.5	–
C/C(O)=C1\C(=O)[C@H](CC(C)C)N(Cc2ccc(F)cc2)C1=O	> 200	> 200	100 (≈ 327 µM)	12.5 (≈ 40.9 µM)	25 (≈ 81.9 µM)	50 (≈ 164 µM)	25 (≈ 81.9 µM)	12.5 (≈ 40.9 µM)	6.25 (≈ 20.5 µM)	100 (≈ 327 µM)	50 (≈ 164 µM)	27.8 (≈ 91 µM)	2.2	–
C/C(O)=C1\C(=O)[C@H](CC(C)C)N(Cc2ccc(-c3ccccc3)cc2)C1=O	> 200	> 200	50 (≈ 138 µM)	0.4 (≈ 1.1 µM)	0.4 (≈ 1.1 µM)	0.8 (≈ 2.2 µM)	0.8 (≈ 2.2 µM)	0.2 (≈ 0.55 µM)	0.2 (≈ 0.55 µM)	25 (≈ 68.8 µM)	12.5 (≈ 34.4 µM)	19.7 (≈ 54.2 µM)	98.5	–
N#CC1=C(O)[C@H](Cc2ccccc2)N(Cc2ccccc2)C1=O	> 200	> 200	–	–	–	–	–	–	–	–	–	–	–	Activity [1]: inactive; Activity (Bacillus anthracis): inactive; Activity (Bacillus subtilis): inactive; Activity (Enterococcus faecalis): inactive; Activity (Staphylococcus aureus [2]): inactive; Activity (Staphylococcus aureus [3]): inactive; Activity (Cutibacterium acnes): inactive; Activity (Streptococcus pyogenes): inactive; Activity (Streptococcus pneumoniae): inactive
CC(C)C[C@H]1C(O)=C(C#N)C(=O)N1Cc1ccc(F)cc1	> 200	> 200	–	–	–	–	–	–	–	–	–	–	–	Activity [1]: inactive; Activity (Bacillus anthracis): inactive; Activity (Bacillus subtilis): inactive; Activity (Enterococcus faecalis): inactive; Activity (Staphylococcus aureus [2]): inactive; Activity (Staphylococcus aureus [3]): inactive; Activity (Cutibacterium acnes): inactive; Activity (Streptococcus pyogenes): inactive; Activity (Streptococcus pneumoniae): inactive
COc1cccc(CN2C(=O)C(C#N)=C(O)[C@@H]2CC(C)C)c1	> 200	> 200	–	–	–	–	–	–	–	–	–	–	–	Activity [1]: inactive; Activity (Bacillus anthracis): inactive; Activity (Bacillus subtilis): inactive; Activity (Enterococcus faecalis): inactive; Activity (Staphylococcus aureus [2]): inactive; Activity (Staphylococcus aureus [3]): inactive; Activity (Cutibacterium acnes): inactive; Activity (Streptococcus pyogenes): inactive; Activity (Streptococcus pneumoniae): inactive
CCCCCCCCCCN1C(=O)/C(=C(/C)O)C(=O)[C@@H]1CC(C)C	> 200	> 200	12.5 (≈ 37 µM)	0.8 (≈ 2.37 µM)	0.8 (≈ 2.37 µM)	1.6 (≈ 4.74 µM)	0.8 (≈ 2.37 µM)	0.4 (≈ 1.19 µM)	0.8 (≈ 2.37 µM)	50 (≈ 148 µM)	6.25 (≈ 18.5 µM)	14.7 (≈ 43.6 µM)	36.8	–
CCC(C)[C@H]1C(O)=C(C#N)C(=O)N1Cc1ccccc1 (some centres not stated)	> 200	> 200	–	–	–	–	–	–	–	–	–	–	–	Activity [1]: inactive; Activity (Bacillus anthracis): inactive; Activity (Bacillus subtilis): inactive; Activity (Enterococcus faecalis): inactive; Activity (Staphylococcus aureus [2]): inactive; Activity (Staphylococcus aureus [3]): inactive; Activity (Cutibacterium acnes): inactive; Activity (Streptococcus pyogenes): inactive; Activity (Streptococcus pneumoniae): inactive
COc1cccc(CN2C(=O)/C(=C(/C)O)C(=O)[C@@H]2CC(C)C)c1	> 200	> 200	100 (≈ 315 µM)	25 (≈ 78.8 µM)	25 (≈ 78.8 µM)	100 (≈ 315 µM)	25 (≈ 78.8 µM)	12.5 (≈ 39.4 µM)	12.5 (≈ 39.4 µM)	200 (≈ 630 µM)	50 (≈ 158 µM)	40 (≈ 126 µM)	3.2	–
CCCCCCCCCCN1C(=O)C(C#N)=C(O)[C@@H]1CC(C)C	> 200	> 200	3.12 (≈ 9.74 µM)	–	–	–	–	–	–	–	–	–	–	–
